Active and inactive are the calls of the source. The calls are words filed in the database; no cut-off is given here.
Assays:
Rattus norvegicus [1] = experiment: Percentage fall in systolic blood pressure after 2 hours at 12.5 mg/kg given perorally; format: functional, Artery; conditions: route oral
Outline: (§1)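 Male Okamoto-Aoki SHR, four per group, with a concurrent vehicle control group. Oral dosing in water (0.1 mL/10 g) on two consecutive mornings. After the day-2 dose, rats were restrained in a 30 °C chamber. Tail-cuff systolic pressure was taken at 1-4 h from four traces per rat. Result is % decrease versus control mean, by 1-tailed t test, p ≤ 0.05.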

Rattus norvegicus [2] = experiment: Percentage fall in systolic blood pressure after 1 hours at 12.5 mg/kg given perorally; format: functional, Artery; conditions: route oral
Outline: (§2)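 Male Okamoto-Aoki spontaneously hypertensive rats, trained, in groups of four matched for mean systolic pressure; five treated groups and one vehicle control run concurrently. Oral dosing in water (solution or suspension, 0.1 mL/10 g) on two consecutive mornings. On day 2, rats were restrained at 30.0 ± 1.0 °C and tail-cuff systolic pressure recorded at 1–4 h; percent fall versus control, 1-tail t test, p ≤ 0.05.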

Rattus norvegicus [3] = experiment: Percentage fall in systolic blood pressure after 4 hours at 3.1 mg/kg given perorally; format: functional, organism-based; set-up: dose 3.1 mg/kg; conditions: Artery; outline: as §2
Rattus norvegicus [4] = experiment: Percentage fall in systolic blood pressure after 3 hours at 3.1 mg/kg given perorally; format: functional, organism-based; set-up: dose 3.1 mg/kg; conditions: Artery; outline: as §2
Rattus norvegicus [5] = experiment: Percentage fall in systolic blood pressure after 4 hours at 12.5 mg/kg given perorally; format: functional, Artery; conditions: route oral; outline: as §1
Rattus norvegicus [6] = experiment: Percentage fall in systolic blood pressure after 3 hours at 12.5 mg/kg given perorally; format: functional, Artery; conditions: route oral; outline: as §1
Rattus norvegicus [7] = experiment: Percentage fall in systolic blood pressure after 1 hours at 3.1 mg/kg given perorally; format: functional, Artery; conditions: route oral; outline: as §2
Rattus norvegicus [8] = experiment: Percentage fall in systolic blood pressure after 2 hours at 3.1 mg/kg given perorally; format: functional, Artery; conditions: route oral; outline: as §2
[9] = biological target: T1, Adrenergic receptor alpha-2 (Rattus norvegicus, UniProt P22086+P19328+P22909); experiment: Affinity for alpha-2 adrenergic receptor of rat cerebral cortex was determined by ligand binding using [3H]yohimbine.; format: tissue-based
T1 sequence (P22086 whole entry): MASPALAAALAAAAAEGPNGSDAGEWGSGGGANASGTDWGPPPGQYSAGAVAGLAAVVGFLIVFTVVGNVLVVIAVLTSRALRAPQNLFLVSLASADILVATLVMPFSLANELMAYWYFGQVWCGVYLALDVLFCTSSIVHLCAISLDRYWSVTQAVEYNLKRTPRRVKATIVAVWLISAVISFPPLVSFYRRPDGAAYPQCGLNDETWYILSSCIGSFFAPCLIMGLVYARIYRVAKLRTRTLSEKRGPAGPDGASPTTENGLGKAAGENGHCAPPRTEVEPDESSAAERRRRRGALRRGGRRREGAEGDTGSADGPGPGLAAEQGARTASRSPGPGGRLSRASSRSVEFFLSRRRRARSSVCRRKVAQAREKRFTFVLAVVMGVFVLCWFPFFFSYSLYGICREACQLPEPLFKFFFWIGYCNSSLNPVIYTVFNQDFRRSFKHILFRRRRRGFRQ
T1 sequence (P19328 whole entry): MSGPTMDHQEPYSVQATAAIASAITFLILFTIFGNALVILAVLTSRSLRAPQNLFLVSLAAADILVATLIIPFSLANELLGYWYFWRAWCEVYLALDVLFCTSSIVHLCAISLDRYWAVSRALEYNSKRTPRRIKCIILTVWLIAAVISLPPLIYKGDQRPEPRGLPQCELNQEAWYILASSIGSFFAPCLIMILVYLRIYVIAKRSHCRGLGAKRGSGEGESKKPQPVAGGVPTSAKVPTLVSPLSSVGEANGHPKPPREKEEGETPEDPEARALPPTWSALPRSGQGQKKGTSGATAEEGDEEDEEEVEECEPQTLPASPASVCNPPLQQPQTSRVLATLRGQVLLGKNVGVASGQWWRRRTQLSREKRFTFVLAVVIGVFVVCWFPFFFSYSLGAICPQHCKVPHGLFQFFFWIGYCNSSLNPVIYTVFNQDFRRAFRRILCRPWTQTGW
T1 sequence (P22909 whole entry): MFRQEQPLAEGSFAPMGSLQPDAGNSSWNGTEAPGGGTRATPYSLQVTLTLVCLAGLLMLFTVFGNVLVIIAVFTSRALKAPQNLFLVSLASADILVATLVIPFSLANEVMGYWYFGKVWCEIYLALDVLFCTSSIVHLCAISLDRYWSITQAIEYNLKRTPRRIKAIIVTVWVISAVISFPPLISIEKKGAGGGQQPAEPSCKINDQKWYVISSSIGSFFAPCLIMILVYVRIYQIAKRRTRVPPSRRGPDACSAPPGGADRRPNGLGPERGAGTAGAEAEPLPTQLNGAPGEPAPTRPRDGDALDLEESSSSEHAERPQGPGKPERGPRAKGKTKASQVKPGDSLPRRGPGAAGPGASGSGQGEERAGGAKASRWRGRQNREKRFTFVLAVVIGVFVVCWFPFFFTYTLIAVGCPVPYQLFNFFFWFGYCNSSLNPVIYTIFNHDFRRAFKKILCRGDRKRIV
Outline: (§3)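 Washed rat cerebral cortex membranes (homogenised in 50 mM Tris-HCl pH 7.8, pelleted at 48000g, washed 3 times) at 2.5 mg/mL protein. […] Ice-cold buffer stop, then filtration. Nonspecific binding defined with 200 μmol norepinephrine. KI from IC50 by Cheng-Prusoff, given as negative log.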

Rattus norvegicus [10] = experiment: (§4) Percentage fall in systolic blood pressure after 2 hr at 12.5 mg/kg given perorally; format: functional, organism-based; set-up: dose 12.5 mg/kg; conditions: Artery; outline: as §2
Rattus norvegicus [11] = experiment: Percentage fall in systolic blood pressure after 2 hr at 25 mg/kg given perorally; format: functional, Artery; conditions: route oral; outline: as §2
[12] = biological target: T2, Adrenergic receptor alpha-1 (Rattus norvegicus, UniProt P15823+P23944+P43140); experiment: Affinity for alpha-1 adrenoceptor of rat cerebral cortex was determined by ligand binding using [3H]prazosin.; format: tissue-based; outline: as §3
T2 sequence (P15823 whole entry): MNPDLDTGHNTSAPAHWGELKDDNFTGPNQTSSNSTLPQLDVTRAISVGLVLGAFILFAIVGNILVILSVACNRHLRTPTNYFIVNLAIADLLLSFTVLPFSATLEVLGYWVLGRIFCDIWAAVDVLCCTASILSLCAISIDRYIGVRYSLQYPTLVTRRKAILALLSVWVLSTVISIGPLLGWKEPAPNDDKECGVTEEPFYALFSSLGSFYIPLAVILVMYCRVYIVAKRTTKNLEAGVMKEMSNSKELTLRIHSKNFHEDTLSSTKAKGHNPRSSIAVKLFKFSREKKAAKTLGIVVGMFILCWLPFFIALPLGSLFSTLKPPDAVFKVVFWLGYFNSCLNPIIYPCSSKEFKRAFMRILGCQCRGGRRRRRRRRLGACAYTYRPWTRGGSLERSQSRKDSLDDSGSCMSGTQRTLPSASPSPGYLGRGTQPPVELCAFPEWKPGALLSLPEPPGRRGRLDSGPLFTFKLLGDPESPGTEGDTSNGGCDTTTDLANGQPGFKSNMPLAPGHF
T2 sequence (P23944 whole entry): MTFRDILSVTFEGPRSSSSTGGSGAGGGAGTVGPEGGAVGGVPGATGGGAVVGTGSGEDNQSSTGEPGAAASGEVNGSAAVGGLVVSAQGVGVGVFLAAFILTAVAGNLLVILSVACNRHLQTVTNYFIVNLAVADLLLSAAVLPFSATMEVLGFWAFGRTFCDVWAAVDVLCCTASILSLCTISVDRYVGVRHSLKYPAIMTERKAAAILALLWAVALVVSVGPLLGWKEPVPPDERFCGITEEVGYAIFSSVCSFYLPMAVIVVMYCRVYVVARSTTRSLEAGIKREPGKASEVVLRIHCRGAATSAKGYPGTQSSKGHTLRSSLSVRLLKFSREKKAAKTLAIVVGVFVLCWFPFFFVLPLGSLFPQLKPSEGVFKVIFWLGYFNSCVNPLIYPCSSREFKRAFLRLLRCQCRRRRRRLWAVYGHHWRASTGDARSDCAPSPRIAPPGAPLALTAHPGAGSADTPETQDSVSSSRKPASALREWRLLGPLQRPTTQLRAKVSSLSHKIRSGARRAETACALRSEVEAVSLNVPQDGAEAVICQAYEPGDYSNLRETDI
T2 sequence (P43140 whole entry): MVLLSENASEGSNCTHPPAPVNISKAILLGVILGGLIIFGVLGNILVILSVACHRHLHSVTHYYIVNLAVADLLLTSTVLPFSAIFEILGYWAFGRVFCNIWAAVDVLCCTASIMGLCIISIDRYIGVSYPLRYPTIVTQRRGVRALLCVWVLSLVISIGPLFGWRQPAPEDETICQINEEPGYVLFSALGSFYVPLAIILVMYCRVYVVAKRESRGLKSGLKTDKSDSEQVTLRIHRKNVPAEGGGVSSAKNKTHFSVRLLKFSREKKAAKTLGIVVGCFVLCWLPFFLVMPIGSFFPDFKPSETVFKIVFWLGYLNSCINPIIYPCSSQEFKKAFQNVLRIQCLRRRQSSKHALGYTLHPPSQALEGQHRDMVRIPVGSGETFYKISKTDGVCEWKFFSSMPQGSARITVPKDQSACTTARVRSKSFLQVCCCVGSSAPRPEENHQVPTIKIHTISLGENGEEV

Rattus norvegicus [13] = experiment: (§5) Percentage fall in systolic blood pressure after 1 hr at 12.5 mg/kg given perorally; format: functional, organism-based; set-up: dose 12.5 mg/kg; conditions: Artery; outline: as §2
Rattus norvegicus [14] = experiment: Percentage fall in systolic blood pressure after 3 hr at 12.5 mg/kg given perorally; format: functional, organism-based; set-up: dose 12.5 mg/kg; conditions: Artery; outline: as §2
Rattus norvegicus [15] = experiment: Percentage fall in systolic blood pressure after 1 hr at 25 mg/kg given perorally; format: functional, Artery; conditions: route oral; outline: as §2
Rattus norvegicus [16] = experiment: (§6) Percentage fall in systolic blood pressure after 4 hr at 12.5 mg/kg given perorally; format: functional, organism-based; set-up: dose 12.5 mg/kg; conditions: Artery; outline: as §2
Rattus norvegicus [17] = experiment: Percentage fall in systolic blood pressure after 4 hr at 25 mg/kg given perorally; format: functional, Artery; conditions: route oral; outline: as §2
Rattus norvegicus [18] = experiment: Percentage fall in systolic blood pressure after 3 hr at 25 mg/kg given perorally; format: functional, Artery; conditions: route oral; outline: as §2
Rattus norvegicus [19] = experiment: as §4; format: functional, Artery; conditions: route oral; outline: as §2
Rattus norvegicus [20] = experiment: as §5; format: functional, Artery; conditions: route oral; outline: as §1
Rattus norvegicus [21] = experiment: as §6; format: functional, Artery; conditions: route oral; outline: as §2

CN1CC2(CCN(CCCC(=O)c3ccc(F)cc3)CC2)OCC1=O
Decrease in SBP (Rattus norvegicus [1]): 37%
Decrease in SBP (Rattus norvegicus [2]): 46%
Decrease in SBP (Rattus norvegicus [3]): Not significant
Decrease in SBP (Rattus norvegicus [4]): Not significant
Decrease in SBP (Rattus norvegicus [5]): 19%
Decrease in SBP (Rattus norvegicus [6]): 25%
Decrease in SBP (Rattus norvegicus [7]): 26%
Decrease in SBP (Rattus norvegicus [8]): 27%

O=C(NC1CCN(CCc2c[nH]c3ccccc23)CC1)c1ccccc1 [INDORAMIN]
-Log Ki [9]: 4.92
Decrease in SBP (Rattus norvegicus [10]): inactive
Decrease in SBP (Rattus norvegicus [11]): 28%
-Log Ki [12]: 7.61
Decrease in SBP (Rattus norvegicus [13]): inactive
Decrease in SBP (Rattus norvegicus [14]): inactive
Decrease in SBP (Rattus norvegicus [15]): 27%
Decrease in SBP (Rattus norvegicus [16]): inactive
Decrease in SBP (Rattus norvegicus [17]): 30%
Decrease in SBP (Rattus norvegicus [18]): 34%

CN1CC2(CCN(CC(O)C3COc4ccccc4O3)CC2)OCC1=O (stereo in doubt; 61)
Decrease in SBP (Rattus norvegicus [19]): 22%
Decrease in SBP (Rattus norvegicus [11]; 25 mg/kg): 36%
Decrease in SBP (Rattus norvegicus [20]): 25%
Decrease in SBP (Rattus norvegicus [21]): 19%
Decrease in SBP (Rattus norvegicus [17]): 40%
Decrease in SBP (Rattus norvegicus [18]; 25 mg/kg): 40%
